Measurements reported in ChEMBL document CHEMBL5620388, “Quinolone analogues of benzothiazinone: Synthesis, antitubercular structure-activity relationship and ADME profiling” (Eur J Med Chem, 2023).
≈ marks a conversion by molar mass, not a printed value.

What was measured:
Format in all cases: functional
[1] = system: Mycobacterium tuberculosis; assay: Antitubercular activity against Mycobacterium tuberculosis harboring DprE1 p116S mutant assessed as reduction in bacterial growth incubated for 14 days; conditions: time 14 day
In short: (§1)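 Strains were H37Rv, the fluoroquinolone-resistant GyrA G88C mutant, and the dprE1 P116S and C387S mutants. All were cultured in standard Middlebrook 7H9 with ADC supplement.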

[2] = system: Mycobacterium tuberculosis; assay: Antitubercular activity against Mycobacterium tuberculosis harboring DprE1 C387S mutant assessed as reduction in bacterial growth incubated for 14 days; conditions: time 14 day; in short: as §1
[3] = system: Mycobacterium tuberculosis; assay: Antitubercular activity against moxifloxacin-resistant Mycobacterium tuberculosis assessed as reduction in bacterial growth incubated for 14 days; conditions: 336 h, time 14 day; in short: as §1

Row | SMILES | MIC90 [1] [µM] | MIC90 [2] [µM] | MIC90 [3] [µM]
1 | O=C(NCCc1ccc(C(F)(F)F)cc1)c1c[nH]c2c([N+](=O)[O-])cc(C(F)(F)F)cc2c1=O | 0.5 (≈ 0.237 µg/mL) | 54.2 (≈ 25.7 µg/mL) | 0.9 (≈ 0.426 µg/mL)
2 | O=C(NCCc1ccc(F)cc1)c1c[nH]c2c([N+](=O)[O-])cc(C(F)(F)F)cc2c1=O | 1 (≈ 0.423 µg/mL) | >62 | 1.9 (≈ 0.804 µg/mL)
3 | O=C(NCCc1ccc(Cl)cc1)c1c[nH]c2c([N+](=O)[O-])cc(C(F)(F)F)cc2c1=O | 17 (≈ 7.48 µg/mL) | 44.8 (≈ 19.7 µg/mL) | 1.9 (≈ 0.836 µg/mL)
4 | NNC(=O)c1ccncc1 [ISONIAZID] | 2 (≈ 0.274 µg/mL) | 3.3 (≈ 0.453 µg/mL) | 3.6 (≈ 0.494 µg/mL)
5 | COc1c(N2C[C@@H]3CCCN[C@@H]3C2)c(F)cc2c(=O)c(C(=O)O)cn(C3CC3)c12 [MOXIFLOXACIN] | 0.1 (≈ 0.0401 µg/mL) | 0.05 (≈ 0.0201 µg/mL) | 6.3 (≈ 2.53 µg/mL)
